Test results reported in ChEMBL document CHEMBL1156453, “Cellular characterization of a novel focal adhesion kinase inhibitor” (J Biol Chem, 2007).
Calls of active or inactive are those of the source. The calls are words filed in the database; no cut-off is given here.

What was measured:
[1] = target: Tyrosine-protein kinase Lck (Homo sapiens) (UniProt P06239); experiment: Inhibition of LCK at 1 uM
[2] = target: Cyclin-dependent kinase 1/cyclin B1 (Homo sapiens, UniProt P06493); experiment: Inhibition of human CDK1/cyclinB; assay type: protein-complex assay
Focal adhesion kinase 1 [3] = target: T1, Focal adhesion kinase 1 (Homo sapiens, UniProt Q05397); experiment: Inhibition of FAK Tyr397 phosphorylation in human FG cells after 60 mins by Western blot analysis
[4] = target: Ribosomal protein S6 kinase beta-1 (Homo sapiens) (UniProt P23443); experiment: Inhibition of human P70S6K at 1 uM
[5] = target: Paxillin (Rattus norvegicus) (UniProt Q66H76); experiment: Decrease in Paxillin Try31 phosphorylation in rat REF52 cells; assay type: cell-based
Method in brief: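 REF52 cells exposed to 1 μm inhibitor for the indicated times, then lysed in CH buffer containing phosphatase and protease inhibitors. Whole-cell lysates resolved by SDS-PAGE and immunoblotted with anti-phospho-Tyr31 paxillin and anti-paxillin.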

[6] = target: Cyclin-dependent kinase 1/cyclin B1 (Homo sapiens) (UniProt P06493+P14635); experiment: Inhibition of human CDK1/cyclinB at 1 uM; assay type: protein-complex assay
Method in brief: (§1)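 Recombinant kinases were screened in a commercial profiling panel with the compound at a single concentration of 1 μM. The read-out is percent inhibition of each enzyme's kinase activity.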

[7] = target: Cyclin-dependent kinase 3 (Homo sapiens) (UniProt Q00526); experiment: Inhibition of human CDK3/cyclinE at 1 uM
Focal adhesion kinase 1 [8] = target: T1, Focal adhesion kinase 1; experiment: Inhibition of FAK Tyr397 phosphorylation in human SKOV3 cells after 60 mins by Western blot analysis
PC-3 [9] = experiment: Induction of apoptosis in human PC3 cells attached in serum containing medium assessed as histone accumulation after 24 hrs by ELISA
[10] = target: Mitogen-activated protein kinase 8 (Homo sapiens) (UniProt P45983); experiment: Inhibition of human JNK1alpha1 at 1 uM
[11] = target: Cyclin-dependent kinase 7 (Homo sapiens, UniProt P50613); experiment: Inhibition of human CDK7/cyclinH/MAT1 at 1 uM; method in brief: as §1
Focal adhesion kinase 1 [12] = target: T1, Focal adhesion kinase 1; experiment: Inhibition of FAK Tyr397 phosphorylation in human L3.6pl cells after 60 mins by Western blot analysis
PC-3 [13] = experiment: Cell number in human PC3 cells at 10 uM after 3 days as % of control; conditions: PC-3, 72 h
[14] = target: Insulin receptor (Homo sapiens) (UniProt P06213); experiment: Inhibition of IR at 1 uM
[15] = Inhibition of 10% serum-stimulated cell migration of rat REF52 cells at 1.0 uM pretreated for 30 mins measured after 6 hrs by transwell assay relative to control; assay type: functional
Method in brief: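 Modified Boyden transwell, 8-μm pores. REF52 cells (1 × 10⁵) pretreated 30 min with inhibitor, which stayed in both chambers. Attractant was 10% FBS in the lower chamber, or membrane underside coated with 1.5 μg/ml fibronectin overnight at 4 °C under serum-free DMEM. Migration 6 h at 37 °C. Underside cells fixed, crystal-violet stained and counted in four fields. Triplicates normalized to untreated control; ANOVA then t-tests.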

[16] = target: Insulin-like growth factor 1 receptor (Homo sapiens) (UniProt P08069); experiment: Inhibition of IGF1R at 1 uM
[17] = target: Tyrosine-protein kinase BTK (Homo sapiens) (UniProt Q06187); experiment: Inhibition of BTK at 1 uM
MDCK = experiment: Induction of apoptosis in attached dog MDCK cells assessed as histone accumulation after 16 hrs by ELISA; assay type: functional, cell-based; conditions: Canis lupus familiaris
Method in brief: (§2)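 Attached cells in serum-containing medium treated with inhibitor at the indicated concentrations, 24 h for REF52 and PC3, 16 h for MDCK, then lysed. Free histones in lysates measured by cell death detection ELISA, in duplicate. Untreated adherent cells were the negative control. Cells suspended 16–24 h in serum-free medium were the positive control. One of three experiments shown.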

[18] = target: CDK6/cyclin D3 (Homo sapiens) (UniProt P30281+Q00534); experiment: Inhibition of human CDK6/cyclinD3 at 1 uM; assay type: protein-complex assay
[19] = target: Proto-oncogene tyrosine-protein kinase Src (Homo sapiens) (UniProt P12931); experiment: Inhibition of human cSRC at 1 uM
[20] = target: Tyrosine-protein kinase JAK3 (Homo sapiens) (UniProt P52333); experiment: Inhibition of JAK3 at 1 uM
[21] = target: Cyclin-dependent kinase 2 (Homo sapiens) (UniProt P24941); experiment: Inhibition of human CDK2/cyclinE at 1 uM
[22] = target: Tyrosine-protein kinase Fyn (Homo sapiens) (UniProt P06241); experiment: Inhibition of Fyn at 1 uM
[23] = Inhibition of cell migration of rat REF52 cells assessed as reduction in rate of movement of cell into wound at 1 uM by wound healing assay in presence of 10% serum; assay type: functional; design: scale not given: the % may be the effect or the level left
Method in brief: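 Confluent REF52 monolayers wounded with a pipette tip, with inhibitor added at wounding. Starting 1 h later, cells filmed for 9 h at 37 °C by DIC time-lapse microscopy. Nuclei of single cells tracked, and speed taken as track length divided by total movie time.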

[24] = target: Paxillin (Rattus norvegicus) (UniProt Q66H76); experiment: Induction of paxillin organization loss in focal adhesion in rat REF52 cells at 3 uM after 1 hr by immunostaining; assay type: cell-based
Method in brief: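 REF52 cells held in suspension 30 min to 1 h without serum with inhibitor, then plated on 5 μg/ml fibronectin-coated coverslips for 60 min with inhibitor still present. Cells fixed in 4% paraformaldehyde, permeabilized with Triton X-100 and immunostained for paxillin and phospho-FAK Tyr397. Imaged by fluorescence microscopy, 60× objective.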

[25] = target: Protein kinase C alpha type (Homo sapiens) (UniProt P17252); experiment: Inhibition of human PKCalpha at 1 uM
[26] = Cell number in rat REF52 cells at 10 uM after 3 days as % of control; conditions: REF52, 72 h
[27] = Inhibition of cell migration of rat REF52 cells assessed as reduction in rate of movement of cell into wound at 10 uM by wound healing assay in presence of 10% serum; assay type: functional; design: scale not given: the % may be the effect or the level left
NIH3T3 = experiment: Inhibition of focal adhesion turnover in wounded mouse NIH3T3 cells expressing GFP-paxillin assessed as average adhesion life-time at 1 uM by TIRF microscopy; assay type: functional
Homo sapiens = organism: Homo sapiens; experiment: Inhibition of human CDK5/p35 at 1 uM; method in brief: as §1
[28] = target: Tyrosine-protein kinase ABL1 (Homo sapiens) (UniProt P00519); experiment: Inhibition of human Abl at 1 uM
[29] = target: Protein-tyrosine kinase 2-beta (Homo sapiens, UniProt Q14289); experiment: Inhibition of Pyk2
Method in brief: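 Recombinant Pyk2 was run in parallel with the FAK kinase assay. That assay measures phosphorylation of a poly(Glu/Tyr) (4:1) substrate in an ELISA read with anti-phosphotyrosine (PY20) and an HRP secondary. Compounds were serially diluted at ½-log steps from a 1 μm top concentration, each concentration was run in triplicate, and IC50 was fitted by the Hill slope model.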

[30] = target: Inhibitor of nuclear factor kappa-B kinase subunit beta (Homo sapiens) (UniProt O14920); experiment: Inhibition of human IKK-beta at 1 uM
PC-3 [31] = experiment: Induction of apoptosis in attached human PC3 cells assessed as histone accumulation after 24 hrs by ELISA; assay type: functional, cell-based; method in brief: as §2
Fibroblast = experiment: Inhibition of cell growth in […] fibroblast at 10 uM; assay type: functional, cell-based

T1 sequence (Q05397 whole entry): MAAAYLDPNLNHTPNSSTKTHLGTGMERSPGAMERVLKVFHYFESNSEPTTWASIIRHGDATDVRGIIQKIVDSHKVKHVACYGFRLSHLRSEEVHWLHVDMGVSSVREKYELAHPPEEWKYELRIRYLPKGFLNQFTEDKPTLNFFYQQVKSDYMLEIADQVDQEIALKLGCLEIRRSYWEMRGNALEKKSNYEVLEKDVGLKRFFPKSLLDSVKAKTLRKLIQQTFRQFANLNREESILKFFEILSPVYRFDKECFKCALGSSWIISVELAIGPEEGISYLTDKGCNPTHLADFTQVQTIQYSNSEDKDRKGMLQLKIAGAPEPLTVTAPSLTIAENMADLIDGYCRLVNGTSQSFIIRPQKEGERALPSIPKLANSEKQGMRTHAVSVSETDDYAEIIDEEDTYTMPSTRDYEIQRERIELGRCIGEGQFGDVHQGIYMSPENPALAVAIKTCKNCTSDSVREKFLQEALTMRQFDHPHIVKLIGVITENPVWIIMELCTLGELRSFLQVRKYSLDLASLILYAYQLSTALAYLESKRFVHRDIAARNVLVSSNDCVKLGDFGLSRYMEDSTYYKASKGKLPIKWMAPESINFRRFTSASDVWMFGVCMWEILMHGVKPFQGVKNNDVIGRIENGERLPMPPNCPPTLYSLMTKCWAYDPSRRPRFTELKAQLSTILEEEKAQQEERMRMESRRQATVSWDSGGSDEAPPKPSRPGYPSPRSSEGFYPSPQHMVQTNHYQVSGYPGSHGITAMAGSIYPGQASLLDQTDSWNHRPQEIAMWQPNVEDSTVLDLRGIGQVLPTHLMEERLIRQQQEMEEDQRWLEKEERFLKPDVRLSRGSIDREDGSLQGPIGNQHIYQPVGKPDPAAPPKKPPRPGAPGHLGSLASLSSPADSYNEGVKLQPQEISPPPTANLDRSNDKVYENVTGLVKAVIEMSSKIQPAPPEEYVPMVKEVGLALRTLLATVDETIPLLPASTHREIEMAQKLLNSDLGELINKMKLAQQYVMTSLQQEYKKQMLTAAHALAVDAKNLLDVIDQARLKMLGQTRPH
Chain of Paxillin (Rattus norvegicus) (Q66H76 whole entry): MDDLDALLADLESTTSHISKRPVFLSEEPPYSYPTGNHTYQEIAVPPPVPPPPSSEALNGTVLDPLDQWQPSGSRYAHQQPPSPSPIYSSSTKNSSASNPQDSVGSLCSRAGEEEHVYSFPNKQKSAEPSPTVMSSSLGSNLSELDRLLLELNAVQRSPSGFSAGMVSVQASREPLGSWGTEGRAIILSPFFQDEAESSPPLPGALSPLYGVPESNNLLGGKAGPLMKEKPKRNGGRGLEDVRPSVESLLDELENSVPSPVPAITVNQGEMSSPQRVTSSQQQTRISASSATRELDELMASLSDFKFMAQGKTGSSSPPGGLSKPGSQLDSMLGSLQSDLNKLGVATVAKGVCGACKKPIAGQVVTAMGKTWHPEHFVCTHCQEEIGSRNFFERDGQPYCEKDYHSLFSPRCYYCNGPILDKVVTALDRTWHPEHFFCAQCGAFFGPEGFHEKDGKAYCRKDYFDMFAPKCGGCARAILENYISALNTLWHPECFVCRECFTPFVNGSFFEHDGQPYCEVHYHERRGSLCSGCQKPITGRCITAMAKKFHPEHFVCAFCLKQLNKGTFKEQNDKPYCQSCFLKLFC
Chain of Ribosomal protein S6 kinase beta-1 (Homo sapiens) (P23443 whole entry, looked up): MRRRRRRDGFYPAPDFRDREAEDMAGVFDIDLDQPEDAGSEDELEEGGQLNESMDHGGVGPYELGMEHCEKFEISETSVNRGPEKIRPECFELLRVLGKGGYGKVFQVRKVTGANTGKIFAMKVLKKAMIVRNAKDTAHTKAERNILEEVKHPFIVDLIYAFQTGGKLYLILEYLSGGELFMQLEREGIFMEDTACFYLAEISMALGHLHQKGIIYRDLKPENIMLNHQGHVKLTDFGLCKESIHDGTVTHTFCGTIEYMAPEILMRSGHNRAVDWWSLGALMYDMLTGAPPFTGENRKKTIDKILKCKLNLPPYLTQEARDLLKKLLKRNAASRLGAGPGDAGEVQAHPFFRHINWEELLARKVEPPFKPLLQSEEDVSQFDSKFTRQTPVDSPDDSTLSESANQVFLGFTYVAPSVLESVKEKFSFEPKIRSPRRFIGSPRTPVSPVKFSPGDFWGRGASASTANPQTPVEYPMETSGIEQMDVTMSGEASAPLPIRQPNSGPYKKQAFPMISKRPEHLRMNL
Chain of Tyrosine-protein kinase JAK3 (Homo sapiens) (P52333 whole entry): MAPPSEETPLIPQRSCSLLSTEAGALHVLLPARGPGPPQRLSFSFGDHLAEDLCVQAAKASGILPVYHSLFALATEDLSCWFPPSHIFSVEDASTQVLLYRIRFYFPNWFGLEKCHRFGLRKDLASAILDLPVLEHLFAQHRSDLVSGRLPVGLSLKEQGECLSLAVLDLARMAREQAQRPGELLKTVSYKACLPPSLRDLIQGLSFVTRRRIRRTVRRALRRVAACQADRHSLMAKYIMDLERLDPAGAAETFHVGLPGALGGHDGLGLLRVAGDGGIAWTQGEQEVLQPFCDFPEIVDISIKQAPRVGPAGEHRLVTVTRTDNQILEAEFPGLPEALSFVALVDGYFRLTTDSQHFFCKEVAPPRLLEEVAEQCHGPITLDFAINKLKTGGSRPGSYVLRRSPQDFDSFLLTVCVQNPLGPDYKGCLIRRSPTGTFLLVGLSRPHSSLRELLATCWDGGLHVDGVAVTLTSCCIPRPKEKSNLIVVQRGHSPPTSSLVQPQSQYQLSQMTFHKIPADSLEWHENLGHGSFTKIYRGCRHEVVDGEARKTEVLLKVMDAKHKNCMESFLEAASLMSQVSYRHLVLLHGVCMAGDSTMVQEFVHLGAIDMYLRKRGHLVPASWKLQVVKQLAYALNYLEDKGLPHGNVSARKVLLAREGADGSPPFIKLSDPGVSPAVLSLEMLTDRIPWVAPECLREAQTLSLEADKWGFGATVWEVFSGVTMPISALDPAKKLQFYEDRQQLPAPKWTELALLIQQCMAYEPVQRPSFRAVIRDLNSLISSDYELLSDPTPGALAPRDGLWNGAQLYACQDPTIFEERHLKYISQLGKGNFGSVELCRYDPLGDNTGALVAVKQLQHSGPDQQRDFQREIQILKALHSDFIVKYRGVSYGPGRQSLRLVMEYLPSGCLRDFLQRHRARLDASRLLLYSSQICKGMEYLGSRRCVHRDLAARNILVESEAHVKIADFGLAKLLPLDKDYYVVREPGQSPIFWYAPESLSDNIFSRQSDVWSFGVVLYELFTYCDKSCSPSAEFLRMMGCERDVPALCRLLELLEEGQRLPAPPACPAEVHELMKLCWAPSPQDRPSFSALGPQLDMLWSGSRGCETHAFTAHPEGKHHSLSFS
Chain of Tyrosine-protein kinase BTK (Homo sapiens) (Q06187 whole entry): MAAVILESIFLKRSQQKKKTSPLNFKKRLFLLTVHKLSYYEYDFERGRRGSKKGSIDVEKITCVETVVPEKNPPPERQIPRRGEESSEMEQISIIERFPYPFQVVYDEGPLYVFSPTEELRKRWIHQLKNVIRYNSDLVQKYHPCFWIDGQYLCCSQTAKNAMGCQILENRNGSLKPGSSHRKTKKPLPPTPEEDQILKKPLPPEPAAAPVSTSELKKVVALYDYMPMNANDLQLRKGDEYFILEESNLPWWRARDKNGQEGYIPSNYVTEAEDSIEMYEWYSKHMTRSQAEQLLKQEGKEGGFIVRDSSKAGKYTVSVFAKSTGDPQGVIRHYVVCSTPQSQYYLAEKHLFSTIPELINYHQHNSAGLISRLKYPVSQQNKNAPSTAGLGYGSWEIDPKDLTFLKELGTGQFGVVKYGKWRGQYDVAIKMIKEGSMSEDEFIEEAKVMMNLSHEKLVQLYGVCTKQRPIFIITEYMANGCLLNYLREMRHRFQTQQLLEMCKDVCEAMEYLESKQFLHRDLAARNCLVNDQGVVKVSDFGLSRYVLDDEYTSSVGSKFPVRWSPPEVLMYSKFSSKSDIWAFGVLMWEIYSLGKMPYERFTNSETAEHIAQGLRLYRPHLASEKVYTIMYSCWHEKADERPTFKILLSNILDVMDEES
Chain of Mitogen-activated protein kinase 8 (Homo sapiens) (P45983 whole entry): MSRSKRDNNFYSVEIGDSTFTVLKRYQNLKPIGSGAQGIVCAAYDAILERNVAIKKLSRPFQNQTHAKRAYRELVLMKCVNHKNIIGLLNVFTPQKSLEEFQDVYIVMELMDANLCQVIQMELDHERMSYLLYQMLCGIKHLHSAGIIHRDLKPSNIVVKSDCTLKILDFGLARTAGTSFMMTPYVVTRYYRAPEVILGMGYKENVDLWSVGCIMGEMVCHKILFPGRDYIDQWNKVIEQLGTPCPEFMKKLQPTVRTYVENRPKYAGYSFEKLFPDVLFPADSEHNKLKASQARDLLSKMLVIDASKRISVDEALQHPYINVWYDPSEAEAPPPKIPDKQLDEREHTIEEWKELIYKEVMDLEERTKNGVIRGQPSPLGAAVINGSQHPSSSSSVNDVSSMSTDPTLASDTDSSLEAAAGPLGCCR

CS(=O)(=O)c1cccc(CNc2nc(Nc3ccc4c(c3)CCC(=O)N4)ncc2C(F)(F)F)c1
inhibition [1]: 0%
IC50 [2]: 486 nM
IC50 (Focal adhesion kinase 1 [3]): 30 nM
inhibition [4]: 31%
Activity [5]: Dose-dependent effect
inhibition [6]: 77%
inhibition [7]: 44%
IC50 (Focal adhesion kinase 1 [8]): 50 nM
Activity (PC-3 [9]): inactive
inhibition [10]: 4%
inhibition [11]: 86%
IC50 (Focal adhesion kinase 1 [12]): 300 nM
level, % of control at 10 µM (PC-3 [13]): 17%
inhibition [14]: 27%
Activity [15]: 1
inhibition [16]: 21%
inhibition [17]: 11%
Activity (MDCK): inactive
inhibition [18]: 15%
inhibition [19]: 1%
inhibition [20]: 27%
inhibition [21]: 44%
inhibition [22]: 28%
Activity [23]: 27%
Activity [24]: Active
inhibition [25]: 12%
level, % of control at 10 µM [26]: 7%
Activity [27]: 60%
Time (NIH3T3): 33.1 min
inhibition (Homo sapiens): 0%
inhibition [28]: 8%
IC50 [29]: > 1000 nM
inhibition [30]: 56%
Activity (PC-3 [31]): inactive
Activity (Fibroblast): Active
